Reference: paper PMC3954597 (Biochemistry, 2014)

Legend:
Assay type in all cases: biochemical
PTP1B = target: T1, PTP1B (Homo sapiens, UniProt P18031); test: PTP assay, wild-type PTP1B; conditions: for kcat/KM x 10^7: WT PTP1B aa 1–321, pH 7.4; for kcat/KM x10^6: WT catalytic domain aa 1–321, 100 mM HEPES pH 7.4, monitored at 282 nm
T1 sequence (P18031 1-321): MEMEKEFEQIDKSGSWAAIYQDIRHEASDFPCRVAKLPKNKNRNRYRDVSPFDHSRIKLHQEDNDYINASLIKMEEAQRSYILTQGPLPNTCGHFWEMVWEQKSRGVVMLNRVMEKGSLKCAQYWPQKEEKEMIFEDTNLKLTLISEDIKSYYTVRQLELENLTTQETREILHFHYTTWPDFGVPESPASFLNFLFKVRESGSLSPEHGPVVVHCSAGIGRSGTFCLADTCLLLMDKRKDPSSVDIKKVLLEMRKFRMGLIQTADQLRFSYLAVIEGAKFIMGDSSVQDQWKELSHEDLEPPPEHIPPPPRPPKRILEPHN
Procedure, shortened: (§1)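 E. coli-expressed catalytic domains were used: wild-type, R24M or R47E PTP1B (aa 1–321), and SHP-1 (aa 205–595). Reactions started with PTP (0.5–20000 nM final) and dephosphorylation was monitored continuously at 282 nm. kcat, KM and kcat/KM came from initial-rate fits (Michaelis–Menten, or V = kcat[E][S]/KM when KM >> [S]) or from fits of progress curves.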

R24M PTP1B = target: T2, R24M PTP1B (Homo sapiens, UniProt P18031, R24M); test: PTP assay, R24M PTP1B; conditions: for Km / kcat / kcat/KM x 10^7: R24M PTP1B aa 1–321, pH 7.4; for WT/R24M: ratio of kcat/KM, WT over R24M PTP1B (fold reduction by the mutation)
T2 sequence (P18031 1-321 R24M): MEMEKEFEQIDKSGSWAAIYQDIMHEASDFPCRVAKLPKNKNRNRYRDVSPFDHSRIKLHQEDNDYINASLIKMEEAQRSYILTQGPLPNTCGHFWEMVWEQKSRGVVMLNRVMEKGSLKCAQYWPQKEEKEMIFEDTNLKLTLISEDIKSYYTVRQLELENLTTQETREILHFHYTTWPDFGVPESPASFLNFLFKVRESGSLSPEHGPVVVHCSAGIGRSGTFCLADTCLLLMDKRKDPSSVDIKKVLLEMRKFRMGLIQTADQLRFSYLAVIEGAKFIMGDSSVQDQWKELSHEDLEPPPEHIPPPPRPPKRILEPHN
Procedure, shortened: as §1

R47E PTP1B = target: T3, R47E PTP1B (Homo sapiens, UniProt P18031, R47E); test: PTP assay, R47E PTP1B; conditions: for Km / kcat / kcat/KM x 10^7: R47E PTP1B aa 1–321, pH 7.4; for WT/R47E: ratio of kcat/KM, WT over R47E PTP1B (fold decrease by the mutation)
T3 sequence (P18031 1-321 R47E): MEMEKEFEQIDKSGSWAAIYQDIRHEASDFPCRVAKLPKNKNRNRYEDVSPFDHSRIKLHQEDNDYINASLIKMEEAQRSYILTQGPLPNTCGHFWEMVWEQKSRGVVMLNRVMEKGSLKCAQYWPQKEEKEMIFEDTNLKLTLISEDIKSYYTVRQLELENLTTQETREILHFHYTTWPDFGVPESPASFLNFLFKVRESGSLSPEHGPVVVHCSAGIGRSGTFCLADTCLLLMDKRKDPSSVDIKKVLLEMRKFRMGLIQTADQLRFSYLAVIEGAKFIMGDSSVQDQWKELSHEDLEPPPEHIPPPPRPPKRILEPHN
Procedure, shortened: as §1

PTP-PEST = target: T4, PTP-PEST (Homo sapiens, UniProt Q05209); test: PTP assay with pY peptide substrates, PTP-PEST; conditions: catalytic domain; pH 7.4
T4 sequence (Q05209 5-300): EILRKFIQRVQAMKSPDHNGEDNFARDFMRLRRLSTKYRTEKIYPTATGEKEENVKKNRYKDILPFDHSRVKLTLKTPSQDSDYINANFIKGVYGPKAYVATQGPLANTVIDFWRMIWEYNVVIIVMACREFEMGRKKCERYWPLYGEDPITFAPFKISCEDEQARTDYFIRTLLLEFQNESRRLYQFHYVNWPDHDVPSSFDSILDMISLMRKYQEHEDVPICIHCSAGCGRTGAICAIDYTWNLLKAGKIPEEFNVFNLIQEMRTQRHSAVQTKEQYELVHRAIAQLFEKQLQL

Row | Substance | kcat/KM x 10^7 (PTP1B) | Km (R24M PTP1B) [µM] | kcat (R24M PTP1B) [s⁻¹] | kcat/KM x 10^7 (R24M PTP1B) | WT/R24M (R24M PTP1B) | Km (R47E PTP1B) [µM] | kcat (R47E PTP1B) [s⁻¹] | kcat/KM x 10^7 (R47E PTP1B) | WT/R47E (R47E PTP1B) | kcat/KM x10^6 (PTP1B) | increased PTP1B activity by R24M mutation (R24M PTP1B; R24M relative to WT) [fold] | increased PTP1B activity by R47E mutation (R47E PTP1B; R47E relative to WT) [fold] | kcat/KM (PTP-PEST) [M⁻¹ s⁻¹]
1 | AApYAAADD | 0.97 x 10^7 M^−1 s^−1 | 8.7 ± 0.4 | 37 ± 1 | 0.43 x 10^7 M^−1 s^−1 | 2.3 | 10 ± 1 | 35 ± 1 | 0.35 x 10^7 M^−1 s^−1 | 2.8 | – | – | – | –
2 | AApYAADDA | 1.1 x 10^7 M^−1 s^−1 | 6.9 ± 0.1 | 38 ± 1 | 0.55 x 10^7 M^−1 s^−1 | 2.0 | 11 ± 2 | 36 ± 2 | 0.32 x 10^7 M^−1 s^−1 | 3.4 | – | – | – | –
3 | AApYADDAA | 1.4 x 10^7 M^−1 s^−1 | 6.4 ± 0.2 | 38 ± 1 | 0.59 x 10^7 M^−1 s^−1 | 2.4 | 12 ± 1 | 34 ± 1 | 0.29 x 10^7 M^−1 s^−1 | 4.8 | – | – | – | –
4 | AApYDDAAA | 0.43 x 10^7 M^−1 s^−1 | – | – | 0.027 x 10^7 M^−1 s^−1 | 16 | 34 ± 2 | 33 ± 2 | 0.097 x 10^7 M^−1 s^−1 | 4.4 | – | – | – | –
5 | AApYDDIDE | 1.1 x 10^7 M^−1 s^−1 | 37 ± 1 | 42 ± 1 | 0.11 x 10^7 M^−1 s^−1 | 10 | 56 ± 2 | 43 ± 1 | 0.076 x 10^7 M^−1 s^−1 | 14 | 11 x10^6 M^−1 s^−1 | – | – | –
6 | AApYIRKRA | 0.042 x 10^7 M^−1 s^−1 | 52 ± 3 | 34 ± 1 | 0.065 x 10^7 M^−1 s^−1 | 0.62 | 89 ± 3 | 34 ± 2 | 0.038 x 10^7 M^−1 s^−1 | 1.1 | – | 1.6 | – | –
7 | AApYWAYDD | – | – | – | – | – | – | – | – | – | 15 x10^6 M^−1 s^−1 | – | – | –
8 | ARKRIpYAA | 0.025 x 10^7 M^−1 s^−1 | – | – | – | – | 31 ± 4 | 37 ± 2 | 0.12 x 10^7 M^−1 s^−1 | 0.21 | – | – | 5 | –
9 | Ac-AApYDLDEY-NH2 | – | – | – | – | – | – | – | – | – | 18 x10^6 M^−1 s^−1 | – | – | 1.3e+08
10 | Ac-ASSDEpYAA-NH2 | 1.7 x 10^7 M^−1 s^−1 | 3.8 ± 0.2 | 32 ± 1 | 0.84 x 10^7 M^−1 s^−1 | 2.0 | 32 ± 1 | 31 ± 1 | 0.097 x 10^7 M^−1 s^−1 | 18 | 17 x10^6 M^−1 s^−1 | – | – | 7.2e+06
